Measured values of several laboratories.
Target: Tyrosine-protein kinase Fes/Fps (FES, Homo sapiens, UniProt P07332)

CNCc1ccc(-c2cc(-c3nc(-c4ccc(S(=O)(=O)C(C)C)cc4)cnc3N)on2)cc1  inhibition (enzyme activity; inhibitor; 0.4 µM): 0%
O=c1cc(-c2cccc3c2Sc2ccccc2S3)oc(N2CCOCC2)c1  remaining activity (enzyme activity; inhibitor; 0.5 µM): 104%
CCCOc1ccc(OC)c(F)c1C(=O)c1ccc(C(=O)N[C@@H]2CNC[C@H]2NC(=O)c2ccc3[nH]ncc3c2)cc1  remaining activity (enzyme activity; inhibitor; 10 µM): 79%
Cc1cc(NC(=O)c2cccc3cc(-c4cccc5[nH]nc(N)c45)ccc23)ccc1F  activity vs control (enzyme activity; inhibitor; 0.1 µM): 97%
Cc1ccc(C(=O)Nc2ccc(CN3CCN(C)CC3)c(C(F)(F)F)c2)cc1C#Cc1cnc2cccnn12  remaining activity (enzyme activity; 23.5 nM): 100%
CC(C)(C)c1nc2c(s1)c1nc(N)ncc1c1ccc(NS(=O)(=O)c3c(F)cccc3F)c(F)c12  remaining activity (enzyme activity; inhibitor; radiometric; 1 µM): 93%
CC/C(=N\NC(=O)NCc1cccc(O)c1)c1ccc(O)c(C)c1O  inhibition (enzyme activity; inhibitor; 0.1 µM): 1.2%
O=C(Nc1cnn(-c2csc(C(=O)NC3COC3)c2)c1)Nc1ccccc1Cl  remaining activity (enzyme activity; inhibitor; 5 µM): 99.3%
O=C1Nc2ccc(Cl)cc2C1=Cc1cc(Cl)c(O)c(Cl)c1  remaining signal (cell-free assay; 0.5 µM): 93.7%
NS(=O)(=O)c1cc(NC(=O)Cc2ccccc2)ccc1Oc1cccc(Cl)c1  remaining binding (cell-free assay; competition with immobilised ligand; 1 µM): 92%
Cc1ccc(NC(=O)c2ccc(CN3CCN(C)CC3)cc2)cc1Nc1nccc(-c2cncc(-c3oncc3C)c2)n1  remaining activity (enzyme activity; inhibitor; 0.5 µM): ≤ 50%
O=C(O)[C@@H]1[C@@H](Cn2nnc3ccccc3c2=O)CC[C@H]1C(=O)c1ccc(OCCC2CCOCC2)cc1  remaining binding (cell-free assay; competition with immobilised ligand; 1 µM): 100%
COc1cc2ncnc(Nc3ccc(Oc4ccccc4)cc3C)c2cc1OC  inhibition (enzyme activity; inhibitor; 1 µM): 27%
CSc1cccnc1N1CCN(Cc2nc3ccccc3[nH]2)CC1  remaining binding (cell-free assay; competition with immobilised ligand; 1 µM): 98%
CN1CC(Oc2cnc(C#N)cc2-c2ccn3nc(NC(=O)C4CC4)cc3c2)C1  inhibition (enzyme activity; inhibitor; 1 µM): 8%
CS(=O)(=O)N1CCCC(NC(=O)[C@H](CCC2CCCCC2)NC(=O)c2ccc(CNC(=O)c3cnc4ccccn34)cc2)C1 (some centres unmarked)  remaining binding (cell-free assay; competition with immobilised ligand; 0.1 µM): 100%
Cc1ccc(C(=O)NCc2ccsc2)cc1C#Cc1cn(C(C)C)c2ncnc(N)c12  activity vs control (enzyme activity; inhibitor; 1 µM): 93%
COc1ccc2c(O[C@@H]3C[C@H]4C(=O)N[C@]5(C(=O)O)CC5/C=C\CCCCC[C@H](NC(=O)OC5CCCC5)C(=O)N4C3)cc(-c3csc(NC(=O)C(C)C)n3)nc2c1C (some centres unmarked)  remaining binding (cell-free assay; competition with immobilised ligand; 1 µM): 100%
N#CCCc1ccc2c(c1)-c1[nH]c3ccc([N+](=O)[O-])cc3c1CC(=O)N2  remaining signal (cell-free assay; 0.5 µM): 37.9%
O=c1nc(-c2ccccn2)sc2ccccc12  remaining binding (cell-free assay; competition with immobilised ligand; 1 µM): 100%
COc1cc(Cl)c(C(=O)N[C@@H](CN[C@H]2CC[C@@H](N)CC2)Cc2ccc(C#N)cc2)cc1-c1ccc(CN[C@H](C)c2ccc(C)cc2)o1  remaining activity (enzyme activity; inhibitor; 1 µM): 94%
CN([C@@H]1CCc2c(CC(=O)O)c3cc(S(C)(=O)=O)ccc3n2C1)S(=O)(=O)c1ccc(F)cc1  remaining binding (cell-free assay; competition with immobilised ligand; 1 µM): 92%
c1nc2c(Nc3ccc4c(c3)OCCO4)nc(Nc3ccc4c(c3)OCCO4)nc2[nH]1  activity vs control (enzyme activity; inhibitor; 10 µM): 62%
